ChEMBL document CHEMBL4304745, “On the Process of Discovering Leads That Target the Heparin-Binding Site of Neutrophil Elastase in the Sputum of Cystic Fibrosis Patients” (J Med Chem, 2019)
The source made the active and inactive calls. The calls are words filed in the database; no cut-off is given here.

Tests used:
Neutrophil elastase = target: T1, Neutrophil elastase (Homo sapiens, UniProt P08246); assay: Inhibition of human neutrophil elastase using S1384 as substrate preincubated for 5 mins followed by substrate addition
T1 sequence (P08246 whole entry): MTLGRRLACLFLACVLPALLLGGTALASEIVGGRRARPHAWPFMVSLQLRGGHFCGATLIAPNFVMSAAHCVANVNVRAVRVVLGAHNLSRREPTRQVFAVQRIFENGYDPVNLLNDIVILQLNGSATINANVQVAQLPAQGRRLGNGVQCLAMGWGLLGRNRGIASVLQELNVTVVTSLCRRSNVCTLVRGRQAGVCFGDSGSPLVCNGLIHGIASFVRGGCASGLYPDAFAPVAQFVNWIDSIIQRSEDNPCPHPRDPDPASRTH

[1] = target: T2, Neutrophil elastase (Homo sapiens) (UniProt P08246); assay: Inhibition of human neutrophil elastase assessed as reduction in elastin-congo red hydrolysis preincubated for 30 mins followed by elastin-congo red addition measured after 48 hrs
T2 sequence (whole entry): T1 sequence (P08246 whole entry)
Summary of the method: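 Elastin-congo red hydrolysis by HNE at pH 8. Congo red released by elastin degradation is quantified by absorbance at 497 nm. Run in triplicate; error bars are one standard deviation.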

Plasma [2] = assay: Anticoagulant activity in human plasma assessed as concentration required to double the prothrombin time measured after 5 mins; assay type: ADME, cell-free
Summary of the method: (§1)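 Clotting times (APTT and PT) measured in human plasma over a range of compound concentrations. The value is the concentration needed to double each clotting time.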

Plasma [3] = assay: Anticoagulant activity in human plasma assessed as concentration required to double the activated partial thromboplastin time measured after 5 mins; assay type: ADME, cell-free; summary of the method: as §1
Plasminogen = Plasminogen (Homo sapiens, UniProt P00747); assay: Inhibition of plasmin (unknown origin) using spectrozyme as substrate preincubated for 5 mins followed by substrate addition
Chain of Plasminogen (P00747 97-580 limits assumed): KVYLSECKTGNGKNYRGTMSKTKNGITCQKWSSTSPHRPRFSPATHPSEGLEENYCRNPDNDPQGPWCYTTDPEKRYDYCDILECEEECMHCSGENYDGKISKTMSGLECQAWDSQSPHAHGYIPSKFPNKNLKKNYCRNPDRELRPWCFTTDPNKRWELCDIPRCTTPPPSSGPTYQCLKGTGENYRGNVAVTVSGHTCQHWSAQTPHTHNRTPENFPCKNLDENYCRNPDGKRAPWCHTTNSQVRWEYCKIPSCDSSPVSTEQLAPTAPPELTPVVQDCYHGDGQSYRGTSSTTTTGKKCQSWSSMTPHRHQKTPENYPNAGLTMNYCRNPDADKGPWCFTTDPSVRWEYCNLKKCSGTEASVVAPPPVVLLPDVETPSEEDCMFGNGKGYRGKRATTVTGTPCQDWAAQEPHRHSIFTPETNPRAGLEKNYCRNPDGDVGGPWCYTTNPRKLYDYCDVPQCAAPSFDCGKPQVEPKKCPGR
Chain of Plasminogen (P00747 581-810 limits assumed): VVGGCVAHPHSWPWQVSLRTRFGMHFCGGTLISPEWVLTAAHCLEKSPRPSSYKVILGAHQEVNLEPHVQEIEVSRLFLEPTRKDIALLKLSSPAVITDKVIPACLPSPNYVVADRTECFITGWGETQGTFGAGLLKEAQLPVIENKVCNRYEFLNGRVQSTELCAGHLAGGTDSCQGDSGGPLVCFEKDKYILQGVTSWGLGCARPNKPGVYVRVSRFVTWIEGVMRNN

[4] = target: T2, Neutrophil elastase (Homo sapiens); assay: Inhibition of neutrophil elastase in cystic fibrosis patient-derived sputum using S1384 as substrate measured after 2 hrs in presence of DNAse1 and 150 mM NaCl; assay type: tissue-based
Summary of the method: (§2)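 Sputum from cystic fibrosis patients is cleared of insoluble debris by centrifugation and treated with DNase. HNE activity is then read by chromogenic substrate hydrolysis across increasing compound concentrations, up to about 2 mM.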

Coagulation factor XI = Coagulation factor XI (Homo sapiens, UniProt P03951); assay: Inhibition of factor 11a (unknown origin) using S-2366 as substrate preincubated for 5 mins followed by substrate addition
Chain of Coagulation factor XI (P03951 19-387 limits assumed): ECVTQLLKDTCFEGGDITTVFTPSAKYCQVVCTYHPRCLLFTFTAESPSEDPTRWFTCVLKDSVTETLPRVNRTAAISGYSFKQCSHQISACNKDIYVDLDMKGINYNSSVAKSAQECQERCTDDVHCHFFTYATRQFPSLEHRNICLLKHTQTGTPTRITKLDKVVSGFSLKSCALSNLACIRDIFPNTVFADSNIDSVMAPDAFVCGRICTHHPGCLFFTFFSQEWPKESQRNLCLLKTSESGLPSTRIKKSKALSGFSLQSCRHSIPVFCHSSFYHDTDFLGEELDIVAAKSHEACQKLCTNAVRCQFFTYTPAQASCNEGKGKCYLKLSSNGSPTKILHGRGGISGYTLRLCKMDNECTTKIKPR
Chain of Coagulation factor XI (P03951 388-625 limits assumed): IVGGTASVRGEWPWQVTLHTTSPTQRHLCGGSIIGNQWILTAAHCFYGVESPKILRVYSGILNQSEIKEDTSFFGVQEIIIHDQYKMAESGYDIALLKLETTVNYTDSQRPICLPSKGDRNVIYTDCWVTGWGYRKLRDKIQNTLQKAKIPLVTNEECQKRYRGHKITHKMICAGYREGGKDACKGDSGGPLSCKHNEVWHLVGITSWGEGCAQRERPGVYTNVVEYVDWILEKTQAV

Plasma [5] = assay: Anticoagulant activity in human plasma assessed as effect on prothrombin time at 855 uM measured after 5 mins; assay type: ADME, cell-free
Summary of the method: (§3)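 APTT and PT recorded in human plasma with compound present at concentrations up to 855 µM. The read-out is the change in clotting time relative to untreated plasma.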

[6] = target: T2, Neutrophil elastase (Homo sapiens); assay: Inhibition of neutrophil elastase in cystic fibrosis patient-derived sputum up to 250 using S1384 as substrate measured after 2 hrs in presence of DNAse1 and 150 mM NaCl; assay type: tissue-based
Homo sapiens [7] = species: Homo sapiens; assay: Selectivity ratio of IC50 for plasmin (unknown origin) to IC50 for human neutrophil elastase
[8] = target: T2, Neutrophil elastase (Homo sapiens); assay: Inhibition of neutrophil elastase in cystic fibrosis patient-derived sputum 2 mM using S1384 as substrate measured after 2 hrs; assay type: tissue-based
[9] = Solubility of the compound in water; assay type: physicochemical
Myeloblastin = target: T3, Myeloblastin (Homo sapiens, UniProt P24158); assay: Inhibition of human neutrophil proteinase 3 using M4765 as substrate preincubated for 5 mins followed by substrate addition
T3 sequence (P24158 whole entry): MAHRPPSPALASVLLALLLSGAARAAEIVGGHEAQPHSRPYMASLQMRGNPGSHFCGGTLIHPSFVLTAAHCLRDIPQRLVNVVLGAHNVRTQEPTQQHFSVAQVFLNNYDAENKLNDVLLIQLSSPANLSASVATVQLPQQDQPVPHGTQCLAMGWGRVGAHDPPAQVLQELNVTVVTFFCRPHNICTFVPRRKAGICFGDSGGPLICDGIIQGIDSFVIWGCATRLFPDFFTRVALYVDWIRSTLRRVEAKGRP

Homo sapiens [10] = species: Homo sapiens; assay: Selectivity ratio of IC50 for factor 10a (unknown origin) to IC50 for human neutrophil elastase
Plasma [11] = assay: Anticoagulant activity in human plasma assessed as effect on activated partial thromboplastin time at 855 uM measured after 5 mins; assay type: ADME, cell-free; summary of the method: as §3
Prothrombin = Prothrombin (Homo sapiens, UniProt P00734); assay: Inhibition of thrombin (unknown origin) using spectrozyme as substrate preincubated for 5 mins followed by substrate addition
Homo sapiens [12] = species: Homo sapiens; assay: Selectivity ratio of IC50 for thrombin (unknown origin) to IC50 for human neutrophil elastase
Coagulation factor X = Coagulation factor X (Homo sapiens, UniProt P00742); assay: Inhibition of factor 10a (unknown origin) using spectrozyme as substrate preincubated for 5 mins followed by substrate addition
Chain of Coagulation factor X (P00742 41-179 limits assumed): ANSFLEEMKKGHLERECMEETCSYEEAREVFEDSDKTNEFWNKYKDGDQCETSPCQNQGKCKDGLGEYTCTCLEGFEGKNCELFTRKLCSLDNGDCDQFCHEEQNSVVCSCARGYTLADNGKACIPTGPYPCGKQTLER
Chain of Coagulation factor X (P00742 235-488 limits assumed): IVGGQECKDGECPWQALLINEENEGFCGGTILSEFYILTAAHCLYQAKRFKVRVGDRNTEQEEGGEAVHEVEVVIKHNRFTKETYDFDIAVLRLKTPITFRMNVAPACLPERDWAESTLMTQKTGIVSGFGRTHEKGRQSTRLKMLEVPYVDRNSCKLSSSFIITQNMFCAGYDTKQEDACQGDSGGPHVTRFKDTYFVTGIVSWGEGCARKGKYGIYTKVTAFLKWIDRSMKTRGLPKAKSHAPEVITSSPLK

[13] = target: T2, Neutrophil elastase (Homo sapiens); assay: Mixed type inhibition of human neutrophil elastase assessed as decrease in Vmax for substrate at 1000 uM using varying levels of S1384 as substrate by Michaelis-Menten plot analysis relative to control
[14] = target: T2, Neutrophil elastase (Homo sapiens); assay: Inhibition of neutrophil elastase in cystic fibrosis patient-derived sputum at 2 mM using S1384 as substrate measured after 2 hrs in presence of DNAse1 and 150 mM NaCl; assay type: tissue-based; summary of the method: as §2
Cathepsin G = target: T4, Cathepsin G (Homo sapiens, UniProt P08311); assay: Inhibition of human leukocyte cathepsin G using S7388 as substrate preincubated for 5 mins followed by substrate addition
T4 sequence (P08311 whole entry): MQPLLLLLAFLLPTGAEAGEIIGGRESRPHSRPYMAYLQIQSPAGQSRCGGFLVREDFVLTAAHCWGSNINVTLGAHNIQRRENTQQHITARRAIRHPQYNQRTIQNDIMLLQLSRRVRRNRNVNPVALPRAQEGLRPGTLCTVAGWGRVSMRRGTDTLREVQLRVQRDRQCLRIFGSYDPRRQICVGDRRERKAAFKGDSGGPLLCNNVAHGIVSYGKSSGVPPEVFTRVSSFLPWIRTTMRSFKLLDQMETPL

[15] = target: T2, Neutrophil elastase (Homo sapiens); assay: Inhibition of neutrophil elastase in cystic fibrosis patient-derived sputum at 2 mM using S1384 as substrate measured after 2 hrs in presence of DNAse1 and 400 mM NaCl; assay type: tissue-based; summary of the method: as §2
[16] = target: T2, Neutrophil elastase (Homo sapiens); assay: Mixed type inhibition of human neutrophil elastase assessed as increase in Km for substrate at 1000 uM using varying levels of S1384 as substrate by Michaelis-Menten plot analysis relative to control
Homo sapiens [17] = species: Homo sapiens; assay: Selectivity ratio of IC50 for factor 11 (unknown origin) to IC50 for human neutrophil elastase
[18] = compound: O=c1cc(-c2ccc(OS(=O)(=O)O)cc2)oc2cc(OS(=O)(=O)O)cc(OCc3cccc(COc4cc(OS(=O)(=O)O)cc5oc(-c6ccc(OS(=O)(=O)O)cc6)cc(=O)c45)n3)c12; assay: Mixed type inhibition of human neutrophil elastase assessed as Km for substrate at 750 uM using varying levels of S1384 as substrate by Michaelis-Menten plot analysis (reference value: 650 +/- 24 uM)
[19] = compound: O=c1cc(-c2ccc(OS(=O)(=O)O)cc2)oc2cc(OS(=O)(=O)O)cc(OCc3cccc(COc4cc(OS(=O)(=O)O)cc5oc(-c6ccc(OS(=O)(=O)O)cc6)cc(=O)c45)n3)c12; assay: Mixed type inhibition of human neutrophil elastase assessed as Vmax for substrate at 500 uM using varying levels of S1384 as substrate by Michaelis-Menten plot analysis (reference value: 40.1 +/- 0.5 mAU/min)
[20] = compound: O=c1cc(-c2ccc(OS(=O)(=O)O)cc2)oc2cc(OS(=O)(=O)O)cc(OCc3cccc(COc4cc(OS(=O)(=O)O)cc5oc(-c6ccc(OS(=O)(=O)O)cc6)cc(=O)c45)n3)c12; assay: Mixed type inhibition of human neutrophil elastase assessed as Km for substrate at 1000 uM using varying levels of S1384 as substrate by Michaelis-Menten plot analysis (reference value: 650 +/- 24 uM)
[21] = compound: O=c1cc(-c2ccc(OS(=O)(=O)O)cc2)oc2cc(OS(=O)(=O)O)cc(OCc3cccc(COc4cc(OS(=O)(=O)O)cc5oc(-c6ccc(OS(=O)(=O)O)cc6)cc(=O)c45)n3)c12; assay: Mixed type inhibition of human neutrophil elastase assessed as Km for substrate at 250 uM using varying levels of S1384 as substrate by Michaelis-Menten plot analysis (reference value: 650 +/- 24 uM)
[22] = compound: O=c1cc(-c2ccc(OS(=O)(=O)O)cc2)oc2cc(OS(=O)(=O)O)cc(OCc3cccc(COc4cc(OS(=O)(=O)O)cc5oc(-c6ccc(OS(=O)(=O)O)cc6)cc(=O)c45)n3)c12; assay: Mixed type inhibition of human neutrophil elastase assessed as Vmax for substrate at 1000 uM using varying levels of S1384 as substrate by Michaelis-Menten plot analysis (reference value: 40.1 +/- 0.5 mAU/min)
[23] = compound: O=c1cc(-c2ccc(OS(=O)(=O)O)cc2)oc2cc(OS(=O)(=O)O)cc(OCc3cccc(COc4cc(OS(=O)(=O)O)cc5oc(-c6ccc(OS(=O)(=O)O)cc6)cc(=O)c45)n3)c12; assay: Mixed type inhibition of human neutrophil elastase assessed as Vmax for substrate at 750 uM using varying levels of S1384 as substrate by Michaelis-Menten plot analysis (reference value: 40.1 +/- 0.5 mAU/min)
[24] = compound: O=c1cc(-c2ccc(OS(=O)(=O)O)cc2)oc2cc(OS(=O)(=O)O)cc(OCc3cccc(COc4cc(OS(=O)(=O)O)cc5oc(-c6ccc(OS(=O)(=O)O)cc6)cc(=O)c45)n3)c12; assay: Mixed type inhibition of human neutrophil elastase assessed as Vmax for substrate at 250 uM using varying levels of S1384 as substrate by Michaelis-Menten plot analysis (reference value: 40.1 +/- 0.5 mAU/min)
[25] = compound: O=c1cc(-c2ccc(OS(=O)(=O)O)cc2)oc2cc(OS(=O)(=O)O)cc(OCc3cccc(COc4cc(OS(=O)(=O)O)cc5oc(-c6ccc(OS(=O)(=O)O)cc6)cc(=O)c45)n3)c12; assay: Mixed type inhibition of human neutrophil elastase assessed as Km for substrate at 500 uM using varying levels of S1384 as substrate by Michaelis-Menten plot analysis (reference value: 650 +/- 24 uM)

O=c1c(OS(=O)(=O)O)c(-c2ccc(OS(=O)(=O)O)c(OS(=O)(=O)O)c2)oc2cc(OS(=O)(=O)O)cc(OCc3ccc(COc4cc(OS(=O)(=O)O)cc5oc(-c6ccc(OS(=O)(=O)O)c(OS(=O)(=O)O)c6)c(OS(=O)(=O)O)c(=O)c45)cc3)c12
IC50 (Neutrophil elastase): 230 nM

O=C(OC[C@H]1O[C@@H](OC(=O)c2cc(OS(=O)(=O)[O-])c(O)c(OS(=O)(=O)[O-])c2)[C@H](OC(=O)c2cc(OS(=O)(=O)[O-])c(O)c(OS(=O)(=O)[O-])c2)[C@@H](OC(=O)c2cc(OS(=O)(=O)[O-])c(O)c(OS(=O)(=O)[O-])c2)[C@@H]1OC(=O)c1cc(OS(=O)(=O)[O-])c(O)c(OS(=O)(=O)[O-])c1)c1cc(OS(=O)(=O)[O-])c(O)c(OS(=O)(=O)[O-])c1.[Na+].[Na+].[Na+].[Na+].[Na+].[Na+].[Na+].[Na+].[Na+].[Na+] [sulfated pentagalloylglucoside]
inhibition [1]: Active
2PT (Plasma [2]): 152 µM
IC50 (Neutrophil elastase): 40 nM
2aPTT (Plasma [3]): 49 µM

O=c1cc(-c2ccc(OS(=O)(=O)[O-])cc2)oc2cc(OS(=O)(=O)[O-])cc(OCc3cccc(COc4cc(OS(=O)(=O)[O-])cc5oc(-c6ccc(OS(=O)(=O)[O-])cc6)cc(=O)c45)n3)c12.[Na+].[Na+].[Na+].[Na+]
inhibition (INH) (Plasminogen): Active
inhibition [4]: Dose-dependent effect
inhibition (INH) (Coagulation factor XI): Active
Activity (Plasma [5]): Non-Toxic
inhibition [6]: inactive
Ratio IC50 (Homo sapiens [7]): > 50
inhibition [1]: Active
inhibition [8]: inactive
solubility [9]: > 10000 µg/mL
IC50 (Myeloblastin): 54000 nM
Ratio IC50 (Homo sapiens [10]): > 50
Activity (Plasma [11]): Non-Toxic
inhibition (INH) (Prothrombin): Active
Ratio IC50 (Homo sapiens [12]): > 50
IC50 (Neutrophil elastase): 690 nM
inhibition (INH) (Coagulation factor X): Active
fold change (FC) [13]: 2.5
inhibition [14]: 100%
IC50 (Cathepsin G): 1100 nM
inhibition [15]: Active
fold change (FC) [16]: 3
Ratio IC50 (Homo sapiens [17]): 28

O=c1cc(-c2ccc(OS(=O)(=O)O)cc2)oc2cc(OS(=O)(=O)O)cc(OCc3cccc(COc4cc(OS(=O)(=O)O)cc5oc(-c6ccc(OS(=O)(=O)O)cc6)cc(=O)c45)c3)c12
IC50 (Neutrophil elastase): 157000 nM

O=c1c(OS(=O)(=O)O)c(-c2ccc(OS(=O)(=O)O)c(OS(=O)(=O)O)c2)oc2cc(OS(=O)(=O)O)cc(OCCOc3cc(-c4oc5cc(OS(=O)(=O)O)cc(OCCOc6cc(OS(=O)(=O)O)cc7oc(-c8ccc(OS(=O)(=O)O)c(OS(=O)(=O)O)c8)c(OS(=O)(=O)O)c(=O)c67)c5c(=O)c4OS(=O)(=O)O)ccc3OS(=O)(=O)O)c12
IC50 (Neutrophil elastase): 140 nM

B1: Neutrophil elastase (Homo sapiens), P08246 (protein)
chain: T1 sequence (P08246 whole entry)
Km [18]: 1220 µM
Vmax [19]: 30.3 mAU/min
Km [20]: 1670 µM
Km [21]: 908 µM
Vmax [22]: 15.3 mAU/min
Vmax [23]: 19 mAU/min
Vmax [24]: 38.6 mAU/min
Km [25]: 788 µM
